Data on 5 compounds can be found in ChEMBL document CHEMBL1944617, “Near infrared active heptacyanine dyes with unique cancer-imaging and cytotoxic properties” (Bioorg Med Chem Lett, 2012).

Data set [1] concerns HeLa. Put plainly: Cytotoxicity against human HeLa cells after 48 hrs by MTT assay. The data set is classed as functional, cell-based. In outline:
(§1)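 HeLa and HDF in DMEM, PC-3 in RPMI, each with 10% FBS and 1% pen/strep. Seeded at 5 × 10³ cells/well, then given dye in DMSO (final DMSO 0.1%) at 0, 0.75, 1, 2, 5, 10, 15, 20 µM for 48 h. Washed twice with PBS, MTT added, 4 h at 37 °C in the dark. Formazan dissolved in DMSO, A570 read. IC50 taken from the survival-versus-concentration curve.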
A general note: Tetrazolium assays rely on reduction of a dye to a coloured formazan, in cell work by metabolically active cells.

Data set [2] in a line: Cellular uptake in human PC3 cell cytoplasm at 20 uM after 8 hrs by fluorescence confocal microscopic analysis. The data set is classed as ADME, cell-based. The conditions noted are these: pc-3, 8 h. An outline of the steps: (§2)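 PC-3 (RPMI) or primary human dermal fibroblasts (DMEM), 10% FBS, 1% pen/strep, grown on glass coverslips and exposed to dye at 20 µM for 8 h. Fixed in cold (−20 °C) methanol 10 min, blocked in 2% BSA/PBS at 37 °C 1 h, actin stained with fluorescent phalloidin 1 h RT, mounted with DAPI antifade. NIR dye imaged with ICG filter set and 780 nm LED.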

For data set [3], the system named is PC-3. Nature of the data set: Cytotoxicity against human PC3 cells assessed as cell death at 5 to 20 uM after 24 hrs by trypan blue exclusion assay. It counts as functional. An outline of the steps: (§3)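 Cells treated 24 h with dye at 5, 10 or 20 µM (PC-3 in RPMI; HeLa and HDF in DMEM; 10% FBS, 1% penicillin/streptomycin). Cells pelleted, PBS-washed, mixed 1:1 with 0.4% trypan blue in PBS pH 7.4, 5 min room temperature. Blue cells scored non-viable by microscope counting. Mean and SD of three independent experiments.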

Data set [4] in a line: Cytotoxicity against human HDF cells after 48 hrs by MTT assay. The data set is classed as cell-based. Conditions: for IC50: Homo sapiens, HDF; for Activity: human, hdf. An outline of the steps: as §1
Data set [5] is described as follows: Cytotoxicity against human HDF cells assessed as cell viability at 5 to 20 uM after 24 hrs by trypan blue exclusion assay. The data set is classed as cell-based. The conditions noted are these: for Activity: hdf, 24 h, 20 µM. An outline of the steps: (§4)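 Primary human dermal fibroblasts in DMEM with 10% FBS and 1% pen/strep, dosed at 5, 10 or 20 µM for 24 h. Cells pelleted and washed with PBS, then mixed 1:1 with 0.4% trypan blue in PBS pH 7.4, 5 min RT. Blue cells scored non-viable by microscope counting. Mean ± SD of three independent experiments.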

Data set [6] concerns PC-3. Nature of the data set: Cytotoxicity against human PC3 cells after 48 hrs by MTT assay. It counts as functional, cell-based. Conditions: for IC50: PC-3, 48 h. An outline of the steps:
as §1

Data set [7] relates to HeLa. Put plainly: Cytotoxicity against human HeLa cells assessed as cell death at 5 to 20 uM after 24 hrs by trypan blue exclusion assay. The data set is classed as functional. In outline:
as §3

A short description of data set [8]: Cellular uptake in human HDF cell cytoplasm at 20 uM after 8 hrs by fluorescence confocal microscopic analysis. The data set is classed as ADME, cell-based. An outline of the steps: as §2
A short description of data set [9]: Cytotoxicity against human HDF cells assessed as cell death at 5 to 10 uM after 24 hrs by trypan blue exclusion assay. It counts as cell-based. An outline of the steps:
as §4

In data set [10] the test system is HeLa. Put plainly: Cytotoxicity against human HeLa cells assessed as cell survival at 5 to 10 uM after 24 hrs by trypan blue exclusion assay. It counts as functional. An outline of the steps:
as §3

For data set [11], the system named is PC-3. Nature of the data set: Cytotoxicity against human PC3 cells assessed as cell survival at 5 to 10 uM after 24 hrs by trypan blue exclusion assay. The data set is classed as functional. An outline of the steps:
as §3

The nature of data set [12]: Cytotoxicity against human HDF cells assessed as cell survival at 5 to 10 uM after 24 hrs by trypan blue exclusion assay. It counts as cell-based. Conditions: read-out: Survival. In outline: as §3
Data set [13] can be described thus: Cytotoxicity against human HDF cells assessed as cell death at 20 uM after 24 hrs by trypan blue exclusion assay. The data set is classed as cell-based. In outline: as §4

The structures appear in SMILES notation. Activity calls are given as the source filed them. The rule behind the calls is not given here.

Broadly, the IC50 is the midpoint of a concentration-inhibition curve. Read a low IC50 as inhibition by little substance. Consider `COC(=O)CCCCCN1/C(=C/C=C2\CCCC(/C=C/C3=[N+](CCCCCC(=O)OC)c4ccccc4C3(C)C)=C2Cl)C(C)(C)c2ccccc21.[Br-]`, for which the IC50 worked out at 800 nM in the data set with HeLa [1], 10000 nM in data set [4] and 3000 nM in the data set with PC-3 [6]. Besides, the Drug uptake result in data set [2] is listed as “Active”; in data set [8], “Not Active”. The Activity in the data set with PC-3 [3] and in the data set with HeLa [7] was greater than 90% throughout. In addition, in data set [5] (HDF cells, read-out: Activity), the viability at 24 h, up to 20 µM was determined as 100%.

Regarding `CC1(C)C(/C=C/C2=C(Cl)C(=C/C=C3/N(CCCCS(=O)(=O)O)c4ccccc4C3(C)C)/CCC2)=[N+](CCCCS(=O)(=O)[O-])c2ccccc21`, the outcome with HeLa [1], in the data set with PC-3 [3], in the data set with PC-3 [6] and in the data set with HeLa [7] was inactive.

On to `CC1(C)C(/C=C/C2=C(Cl)C(=C/C=C3\N(CCCCS(=O)(=O)[O-])c4ccccc4C3(C)C)/CCC2)=[N+](CCCCS(=O)(=O)[O-])c2ccccc21.[Na+]`, for which the Drug uptake result in data set [2] and in data set [8] was “Not Active” in each case. For the same compound, the Activity entry in data set [4] and in data set [5] was “Non-toxic” throughout.

Take `CC1(C)C(/C=C/C2=C(Cl)C(=C/C=C3/N(CCCCCC(=O)O)c4ccccc4C3(C)C)/CCC2)=[N+](CCCCCC(=O)O)c2ccccc21.[Br-]`: the outcome with HeLa [1], in the data set on PC-3 [3], with PC-3 [6] and with HeLa [7] was inactive. Also, the Drug uptake result in data set [2] and in data set [8] was “Not Active” each time. The Activity entry in [4] and in data set [5] was “Non-toxic” in each case.

With `COC(=O)CCCCCN1/C(=C/C=C2\CCCC(/C=C/C3=[N+](CCCCCC(=O)O)c4ccccc4C3(C)C)=C2Cl)C(C)(C)c2ccccc21.[Br-]`, the Activity came out at 10% in data set [9] and 80% in [13]. Besides, the IC50 turned out to be 1000 nM in the data set with HeLa [1], 5000 nM in data set [4] and 2000 nM in the data set with PC-3 [6]. Further, the Survival with HeLa [10] and in the data set on PC-3 [11] was 20% each time. Also, the results for the Drug uptake result in data set [2] and in data set [8] were “Active” and “Not Active”, respectively. Besides, the result in the data set on PC-3 [3] and in the data set with HeLa [7] was Active. Moreover, the viability at 24 h, up to 10 µM in data set [12] is 85%.
